The record followed here is ChEMBL document CHEMBL4513216, “Probing the Open Global Health Chemical Diversity Library for Multistage-Active Starting Points for Next-Generation Antimalarials” (ACS Infect Dis, 2020).

Each structure is given as a SMILES string.

A short description of the data set: Toxicity liver stage against HepG2, at 10uM. It is filed as cell-based. Also on record: test concentration 10 uM, cell line HepG2-A16-CD81EGFP. As to conditions: human, HepG2-A16-CD81EGFP cells; read-out: INHIBITION
Summed up: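 Uninfected HepG2-A16-CD81EGFP cells, 3 × 10^3 per well, 1536-well, plated on prespotted compound at 10 μM final, parasite-free screening media added to match infected plates; puromycin 10 μM positive, DMSO 0.5% negative; run in parallel with 48 h PbLuc assay at 37 °C, 5% CO2; viability by CellTiter-Glo luminescence, normalized to controls.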
For the compound `C[C@@H](O)CNC(=O)c1nc(Cc2c(Cl)cccc2Cl)no1`, the cytotoxicity at 10 µM is 0.483%.

With `Cn1cc(C(=O)NCC(Cc2cccc(F)c2)N2CCCCC2=O)nn1` (stereo not given), the cytotoxicity at 10 µM is -1.13%. `Cc1cccc(NC(=O)C2CSc3ncc(C)c(=O)n3C2)n1` (stereo not given): the cytotoxicity at 10 µM is 0.0115%. As for `CCOCC1COCCC12CCN(C(=O)C1=CCCCC1)CC2` (stereo not given), the figure is -3.09%; as for `CC1N(C)C(=O)COC12CCN(C(=O)CCc1ccccc1)CC2` (stereo not given), 0.227%.

Turning to `CCc1ccc(C(=O)N2C[C@@H]3COC[C@@H](C(=O)NC)[C@@H]3C2)cc1`, the cytotoxicity at 10 µM came to 1.58%. Regarding `NCC1Cn2nnc(-c3cccc(F)c3)c2CO1` (stereo not given), the cytotoxicity at 10 µM was -12.1%. For the compound `Cc1cccc(CN2C[C@@H]3COC[C@]3(COc3ccc(C#N)cn3)C2)n1`, the cytotoxicity at 10 µM was -21.2%. As for `O=C(O)Cn1nc(C2CC2)c2c(-c3ccc(F)cc3)ccnc21`, the figure is -3.32%; as for `c1cnc(-c2nn3c(CN4CCCCC4)nnc3s2)cn1`, 5.31%. With `CCn1nc(C)c(CN(C)S(=O)(=O)c2cnn(C)c2)c1C`, the cytotoxicity at 10 µM was determined as 5.62%. As for `Cc1ccc(C2CCCN(S(C)(=O)=O)C2)nc1` (stereo not given), the figure is 2.32%. Then `CC(=O)NCCNC(=O)Nc1ccc(Br)cc1C(C)C`, with 6.54%; and `O=C(CN(Cc1cccs1)C1CCS(=O)(=O)C1)NC1CCCCC1` (stereo not given), with -7.53%. Then `Cn1nc(C(=O)NC2(c3ccc(Cl)cc3)CCCC2)ccc1=O`, with -4.47%; and `COc1ccc(CNc2cc(-c3nc(C)no3)ccn2)c(OC)c1`, with 9.07%. Regarding `CC(C)c1nc(C(=O)N2CCc3ccccc3C2C(=O)O)cs1` (stereo not given), the cytotoxicity at 10 µM turned out to be 9.63%.

With `COc1ccc(CCC(=O)N2CCN(c3nc(C)ns3)CC2)cc1`, the cytotoxicity at 10 µM was 6.26%. Then `NC(=O)NC1CCN(Cc2ccccc2OCC(F)(F)F)CC1`, with 0.451%; and `COc1cccc(S(=O)(=O)NC(=O)c2c(C)noc2C(C)C)c1`, with -6.83%. Then `FC(F)CN1CCC(NCCc2ccc(-n3cccn3)cc2)CC1`, with 14.5%; and `Cc1nnc2n1CCN(C(=O)C(OC1CCCC1)c1ccccc1)C2` (stereo not given), with 5.87%.

For the compound `CC(C)(C)OC(=O)N1CCCN(c2nnc(C3CC3)s2)CC1`, the cytotoxicity at 10 µM is 8.05%. Take `CCc1nc(CNc2ccc(C(=O)NCc3ccco3)cc2C)no1`: the cytotoxicity at 10 µM is 2.4%. As for `COC(=O)C(O)C1CCN(Cc2cccc(-n3cccn3)c2)CC1` (stereo not given), the figure is -16.5%. With `Cc1cccc(N(CCC(N)=O)CC(=O)Nc2ccccc2)c1`, the cytotoxicity at 10 µM is -9.5%. Then `CS(=O)(=O)N1CCN(CC(=O)Nc2cccc(Cl)c2)CC1`, with -50.8%; and `O=S(=O)(NC1CCCCC12OCCO2)c1cc(F)cc(F)c1` (stereo not given), with -3.55%; and `COCC1CN(C(=O)Nc2ccc(Cl)cc2Cl)CCO1` (stereo not given), with 4.26%. Then `COc1ccc(NC(=O)c2ccc[nH]2)c(N2CCN(C(C)=O)CC2)n1`, with -11.2%. As for `O=C(NCCc1ccccn1)NC1CCN(c2ncccn2)CC1`, the figure is -16.3%; as for `Cc1ccc(N2C[C@H]3OCC[C@H]3[C@H](C(=O)NC3CCC3)C2)nn1`, -69.9%; as for `COc1cc(N2CC[C@H](O)[C@@H]2Cc2cccnc2)ncn1`, -71.8%. Consider `CCC(=O)N1CCN(C(=O)c2ccc(OC)o2)[C@H]2CS(=O)(=O)C[C@H]21`, for which the cytotoxicity at 10 µM is 0.224%. As for `Cc1cccc(C(Nc2nccc(C)n2)C2CC2)n1` (stereo not given), the figure is -2.67%.

`CC(C)CCN1CCCC(Cn2cc(CCO)nn2)C1` (stereo not given): the cytotoxicity at 10 µM was -6.02%. As for `Cc1cccc(C(C(=O)N2CC(Oc3ccccc3F)C2)N(C)C)c1` (stereo not given), the cytotoxicity at 10 µM is -0.572%.

As for `OC[C@H]1CN(Cc2c(Cl)cncc2Cl)C[C@H]1CN1CCCC1`, the cytotoxicity at 10 µM was -127%. As for `CCCN1CCC(CC(=O)N2CCC(C(O)c3nccn3C)CC2)CC1` (stereo not given), the cytotoxicity at 10 µM was -1.13%. As for `Cc1cc(CN2CCC(CNC(=O)c3noc4c3CCCC4)C2)[nH]n1` (stereo not given), the cytotoxicity at 10 µM was -142%. As for `Cc1cccc2cc(CN3CCC(N4CCOCC4)CC3)c(=O)[nH]c12`, the figure is -12%.

Consider `CCN(CC)C(=O)[C@@H]1C[C@@H](NC(=O)c2ccoc2)CN1C`, for which the cytotoxicity at 10 µM turned out to be 2.37%. `CC(C)(C(=O)NCC1CCN(Cc2cccnc2)C1)c1ccccc1` (stereo not given): the cytotoxicity at 10 µM was -1.66%. In the case of `CCN1CC(C(=O)N2CCN(CCn3cccc3)CC2)CCC1=O` (stereo not given), the cytotoxicity at 10 µM was 1.87%. `Cc1nc(CCCNC(=O)[C@H]2CNC[C@@H](C(=O)N3CCCC3)C2)sc1C`: the cytotoxicity at 10 µM was -132%.

For the compound `Cc1ccc(C2(CN(C)Cc3sccc3C)CCNCC2)nc1`, the cytotoxicity at 10 µM came out at 8.15%. As for `CCCc1cc(N2CCC(NCC3(O)CCCCC3)CC2)nc(C)n1`, the figure is -2.48%; as for `COc1ncc(CN2CCC3(CCCN(CC4CCCCC4)C3)C2)cn1` (stereo not given), -6.8%. In the case of `CC[C@@]1(O)CCN(C(=O)CN(C)Cc2ccc(F)cc2)C[C@H]1O`, the cytotoxicity at 10 µM was 3.38%. In the case of `COc1cccc2c1OCC(Cc1ccc(N)nc1C)C2` (stereo not given), the cytotoxicity at 10 µM worked out at 3.29%. As for `CCc1nnc(CNC(=O)CCC2CCCCN2C)s1` (stereo not given), the figure is -147%. As for `CN(C)S(=O)(=O)N1CC[C@]2(O)CCN(c3ncccn3)C[C@@H]2C1`, the figure is 5.74%. Then `O=C(CC1CCc2ccccc21)N1CCC(O)(c2cccnc2)CC1` (stereo not given), with 7.19%; and `Cc1cnn(CCNCc2ccc(C#N)cc2)c1`, with -10.7%; and `Cc1nc(CN2CCN(C(C)c3nc(C(C)C)no3)CC2)oc1C` (stereo not given), with -9.16%. As for `CNC(=O)c1ccc(CN(C(=O)c2scnc2C)C2CC2)cc1`, the cytotoxicity at 10 µM was -3.09%.

Regarding `Cc1ccc(Cl)cc1N1CCC(CNC(=O)CC(F)(F)F)C1` (stereo not given), the cytotoxicity at 10 µM is -9.7%. Then `Cc1noc(CCCC(=O)NC(C)c2cn(-c3ccccc3)nn2)n1` (stereo not given), with -8.18%; and `Fc1ccc(-c2cnc(CN3CCCC3Cn3cccn3)o2)cc1` (stereo not given), with -7.52%. Then `Cc1cc(C)n(C2CN(CC(O)c3ccc(F)cc3)C2)n1` (stereo not given), with -13%. Then `CC(C)C(=O)NC1CCN(Cc2cccc3c2OCCO3)CC1`, with -0.818%; and `Cc1cc(C(=O)NCCn2nc3ccccn3c2=O)[nH]n1`, with -4.92%; and `Cc1nc[nH]c1CN(Cc1ccccc1)C1CC(C)(C)NC(C)(C)C1`, with 0.968%.

In the case of `c1coc(CN2CCO[C@H]3[C@@H](OCC4CC4)CC[C@@H]32)c1`, the cytotoxicity at 10 µM worked out at 6.68%. As for `CCOCC1c2c(cnn2CC2CC2)CCN1C(=O)c1ccncn1` (stereo not given), the figure is -118%; as for `CC(C)CN1CCN(C)C2(CCN(Cc3ccsc3)CC2)C1=O`, 4.08%; as for `CC(C)N1Cc2c(C(=O)N3CCOCC3)nn(C)c2C1`, 0.0756%.

As for `N#Cc1ccccc1CN1C[C@H]2CC[C@@H](C1)N(Cc1cscn1)C2=O`, the cytotoxicity at 10 µM is -8.42%. As for `O=C(CCN1C[C@@H]2CC[C@H]1CN(c1ncccn1)C2)NCc1ccco1`, the figure is -1.18%; as for `COc1nccnc1N1C[C@H]2CC[C@@H](C1)N(CC=C(C)C)C2=O`, 1.76%.
